According to ChEMBL document CHEMBL3120094, “The survival times of malaria-infected mice are prolonged more by several new two-carbon-linked artemisinin-derived dimer carbamates than by the trioxane antimalarial drug artemether” (2014):

Legend:
Type in all cases: functional
[1] = tested on: Plasmodium berghei; test: Antimalarial activity against Plasmodium berghei ANKA infected in C57BL/6J mouse assessed as increase of host survival days at 5 mg/kg, po administered after 24 hrs post infection in presence of 15 mg/kg of mefloquine hydrochloride (reference value: 6.5 days)
[2] = tested on: Plasmodium berghei; test: Antimalarial activity against Plasmodium berghei ANKA infected in C57BL/6J mouse assessed as decrease of parasitemia level at 5 mg/kg, po administered after 24 hrs post infection measured after 3 days in presence of 15 mg/kg of mefloquine hydrochloride relative to control; design: scale not given: the % may be the effect or the level left
Summary of the method: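 Male C57BL/6J mice, 5 weeks old and about 20 g, were infected with P. berghei ANKA (2 × 10⁷ parasitized erythrocytes). At 24 h they got one 200 μL oral dose: 5 mg/kg trioxane plus 15 mg/kg mefloquine hydrochloride in 7:3 Tween 80/ethanol diluted with water. Blood parasitemia was read on day 3 post-infection as % suppression versus untreated infected mice. Four mice per group.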

[3] = tested on: Plasmodium berghei; test: Antimalarial activity against Plasmodium berghei ANKA infected in C57BL/6J mouse assessed as parasitemia level at 5 mg/kg, po administered after 24 hrs post infection measured after 30 days in presence of 15 mg/kg of mefloquine hydrochloride relative to control
[4] = tested on: Plasmodium berghei; test: Antimalarial activity against Plasmodium berghei ANKA infected in C57BL/6J mouse assessed as increase of host survival days at 15 mg/kg, po administered after 24 hrs post infection (reference value: 6.5 days)
[5] = tested on: Plasmodium berghei; test: Antimalarial activity against Plasmodium berghei ANKA infected in C57BL/6J mouse assessed as decrease of parasitemia level at 15 mg/kg, po administered after 24 hrs post infection measured after 3 days relative to control; design: scale not given: the % may be the effect or the level left
Summary of the method: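 Male C57BL/6J mice, 5 weeks old and about 20 g, were infected with P. berghei ANKA at 2 × 10⁷ parasitized erythrocytes. At 24 h post-infection, 4 mice per group received a single oral 200 μL dose in 7:3 Tween 80/ethanol diluted in deionized water. The dose was trioxane 5 mg/kg with mefloquine hydrochloride 15 mg/kg. Parasitemia suppression was read on day 3 versus untreated infected mice.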

Structure (SMILES) | Survival [1] [days] | Activity [2] [%] | Activity [3] [%] | Survival [4] [days] | Activity [5] [%]
C[C@H]1[C@@H]([C@H](O)C[C@H]2O[C@@H]3O[C@@]4(C)CC[C@H]5[C@H](C)CC[C@@H]([C@H]2C)[C@@]35OO4)O[C@@H]2O[C@@]3(C)CC[C@H]4[C@H](C)CC[C@@H]1[C@@]24OO3 | 24.8 | >99.9 |  |  | 
C[C@H]1[C@@H]([C@@H](O)C[C@H]2O[C@@H]3O[C@@]4(C)CC[C@H]5[C@H](C)CC[C@@H]([C@H]2C)[C@@]35OO4)O[C@@H]2O[C@@]3(C)CC[C@H]4[C@H](C)CC[C@@H]1[C@@]24OO3 | 25 | >99.9 |  |  | 
C[C@H]1[C@@H]([C@H](C[C@H]2O[C@@H]3O[C@@]4(C)CC[C@H]5[C@H](C)CC[C@@H]([C@H]2C)[C@@]35OO4)OC(=O)Nc2ccccc2)O[C@@H]2O[C@@]3(C)CC[C@H]4[C@H](C)CC[C@@H]1[C@@]24OO3 | 17 | >99.9 |  |  | 
C[C@H]1[C@@H]([C@H](C[C@H]2O[C@@H]3O[C@@]4(C)CC[C@H]5[C@H](C)CC[C@@H]([C@H]2C)[C@@]35OO4)OC(=O)Nc2cccc(F)c2)O[C@@H]2O[C@@]3(C)CC[C@H]4[C@H](C)CC[C@@H]1[C@@]24OO3 | 20.3 | >99.9 |  |  | 
C[C@H]1[C@@H]([C@H](C[C@H]2O[C@@H]3O[C@@]4(C)CC[C@H]5[C@H](C)CC[C@@H]([C@H]2C)[C@@]35OO4)OC(=O)Nc2ccc(F)cc2)O[C@@H]2O[C@@]3(C)CC[C@H]4[C@H](C)CC[C@@H]1[C@@]24OO3 | 18.8 | >99.9 |  |  | 
Cc1cc(NC(=O)O[C@@H](C[C@H]2O[C@@H]3O[C@@]4(C)CC[C@H]5[C@H](C)CC[C@@H]([C@H]2C)[C@@]35OO4)[C@H]2O[C@@H]3O[C@@]4(C)CC[C@H]5[C@H](C)CC[C@@H]([C@H]2C)[C@@]35OO4)ccc1F | 13.5 | >99.9 |  |  | 
C[C@H]1[C@@H]([C@H](C[C@H]2O[C@@H]3O[C@@]4(C)CC[C@H]5[C@H](C)CC[C@@H]([C@H]2C)[C@@]35OO4)OC(=O)Nc2ccc(F)c(F)c2)O[C@@H]2O[C@@]3(C)CC[C@H]4[C@H](C)CC[C@@H]1[C@@]24OO3 | 25.5 | >99.9 | 8 |  | 
C[C@H]1[C@@H]([C@H](C[C@H]2O[C@@H]3O[C@@]4(C)CC[C@H]5[C@H](C)CC[C@@H]([C@H]2C)[C@@]35OO4)OC(=O)Nc2cc(F)cc(F)c2)O[C@@H]2O[C@@]3(C)CC[C@H]4[C@H](C)CC[C@@H]1[C@@]24OO3 | 21.8 | >99.9 |  |  | 
C[C@H]1[C@@H]([C@H](C[C@H]2O[C@@H]3O[C@@]4(C)CC[C@H]5[C@H](C)CC[C@@H]([C@H]2C)[C@@]35OO4)OC(=O)Nc2cccc(C(F)(F)F)c2)O[C@@H]2O[C@@]3(C)CC[C@H]4[C@H](C)CC[C@@H]1[C@@]24OO3 | 18 | >99.9 |  |  | 
C[C@H]1[C@@H]([C@H](C[C@H]2O[C@@H]3O[C@@]4(C)CC[C@H]5[C@H](C)CC[C@@H]([C@H]2C)[C@@]35OO4)OC(=O)Nc2ccc(C(F)(F)F)cc2)O[C@@H]2O[C@@]3(C)CC[C@H]4[C@H](C)CC[C@@H]1[C@@]24OO3 | 10.8 | >99.9 |  |  | 
C[C@H]1[C@@H]([C@H](C[C@H]2O[C@@H]3O[C@@]4(C)CC[C@H]5[C@H](C)CC[C@@H]([C@H]2C)[C@@]35OO4)OC(=O)Nc2ccc(F)c(Cl)c2)O[C@@H]2O[C@@]3(C)CC[C@H]4[C@H](C)CC[C@@H]1[C@@]24OO3 | 24.8 | >99.9 | 8 |  | 
C[C@H]1[C@@H]([C@H](C[C@H]2O[C@@H]3O[C@@]4(C)CC[C@H]5[C@H](C)CC[C@@H]([C@H]2C)[C@@]35OO4)OC(=O)Nc2cccc(Cl)c2)O[C@@H]2O[C@@]3(C)CC[C@H]4[C@H](C)CC[C@@H]1[C@@]24OO3 | 26.8 | >99.9 | 8 |  | 
C[C@H]1[C@@H]([C@H](C[C@H]2O[C@@H]3O[C@@]4(C)CC[C@H]5[C@H](C)CC[C@@H]([C@H]2C)[C@@]35OO4)OC(=O)Nc2ccc(Cl)cc2)O[C@@H]2O[C@@]3(C)CC[C@H]4[C@H](C)CC[C@@H]1[C@@]24OO3 | 18.3 | >99.9 |  |  | 
C[C@H]1[C@@H]([C@H](C[C@H]2O[C@@H]3O[C@@]4(C)CC[C@H]5[C@H](C)CC[C@@H]([C@H]2C)[C@@]35OO4)OC(=O)Nc2ccc(Br)cc2)O[C@@H]2O[C@@]3(C)CC[C@H]4[C@H](C)CC[C@@H]1[C@@]24OO3 | 12.5 | >99.9 |  |  | 
C[C@H]1[C@@H]([C@H](C[C@H]2O[C@@H]3O[C@@]4(C)CC[C@H]5[C@H](C)CC[C@@H]([C@H]2C)[C@@]35OO4)OC(=O)Nc2ccc(C#N)cc2)O[C@@H]2O[C@@]3(C)CC[C@H]4[C@H](C)CC[C@@H]1[C@@]24OO3 | 17.8 | >99.9 |  |  | 
C[C@H]1[C@@H]([C@H](C[C@H]2O[C@@H]3O[C@@]4(C)CC[C@H]5[C@H](C)CC[C@@H]([C@H]2C)[C@@]35OO4)OC(=O)Nc2ccc([N+](=O)[O-])cc2)O[C@@H]2O[C@@]3(C)CC[C@H]4[C@H](C)CC[C@@H]1[C@@]24OO3 | 22 | >99.9 |  |  | 
OC(c1cc(C(F)(F)F)nc2c(C(F)(F)F)cccc12)C1CCCCN1 (configuration not stated) [MEFLOQUINE] |  |  |  | 20.3 | >99.9
